The target of data set [1] is Phosphatidylinositol 4,5-bisphosphate 3-kinase catalytic subunit gamma isoform (Homo sapiens, UniProt P48736). Description: Inhibition of human recombinant PI3Kgamma assessed as depletion of ATP substrate by Ultra Glo luciferase assay. The procedure, abridged: (§1)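 Enzyme IC50s are reported as the geometric mean of 3 or more values.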
Data set [2] addresses T1, Phosphatidylinositol 4,5-bisphosphate 3-kinase catalytic subunit beta isoform (Homo sapiens, UniProt P42338). Description: Inhibition of PI3Kbeta in human MAD-MB-468 cells assessed as inhibition of Ser473 Akt phosphorylation by cellular potency assay.
Data set [3] can be described thus: Fraction unbound in mouse plasma. The data set is classed as ADME, cell-free. The procedure, abridged:
(§2)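 Protein binding was measured in nude mouse plasma and in human plasma and is expressed as fraction unbound (%).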

Data set [4] has as its system Mus musculus. Put plainly: Inhibition of Akt phosphorylation in SCID mouse xenografted with PTEN-null human PC3 cells at 100 mg/kg, po measured after 8 hrs. The data set is classed as functional. To be noted: PC-3, 8 h. The procedure, abridged: (§3)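 SCID mice carrying PTEN-null PC3 prostate xenografts received a single oral dose as a suspension (50, 100 or 200 mg/kg).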
For orientation: Xenograft models place foreign cells or tissue in a host animal.

A short description of data set [5]: Solubility of the compound in phosphate buffer at pH 7.4. The data set is classed as physicochemical. The procedure, abridged: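 Solubility was measured from solid material in phosphate buffer at pH 7.4.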
The nature of data set [6]: Ratio of total plasma concentration in PTEN-null human PC3 cells xenografted in SCID mouse at 100 mg/kg, po single dose at 4 hrs to IC50 for PI3Kbeta in human MAD-MB-468 cells. On the set-up: species or system PC-3.
Data set [7] can be described thus: Clearance in mouse plasma at 5 umol/kg, iv and 30 umol/kg, po. The data set is classed as ADME, organism-based. The procedure, abridged: (§4)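 […] mice were dosed at 5 µmol/kg i.v. and 30 µmol/kg p.o. Clearance is given in mL/min/kg and oral bioavailability in %.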
A short description of data set [8]: Buffer/octanol partition coefficient, log D of the compound at pH 7.4 by shake flask method. In kind it is physicochemical. In outline: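 LogD at pH 7.4 was measured by shake-flask with a buffer/octanol volume ratio of 100:1.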
A short description of data set [9]: Ratio of total plasma concentration in PTEN-null human PC3 cells xenografted in SCID mouse at 100 mg/kg, po single dose at 1 hrs to IC50 for PI3Kbeta in human MAD-MB-468 cells. More on the design: species or system PC-3.
The target in data set [10] is T2, Phosphatidylinositol 4,5-bisphosphate 3-kinase catalytic subunit delta isoform (Homo sapiens, UniProt O00329).
T2 sequence (O00329 whole entry): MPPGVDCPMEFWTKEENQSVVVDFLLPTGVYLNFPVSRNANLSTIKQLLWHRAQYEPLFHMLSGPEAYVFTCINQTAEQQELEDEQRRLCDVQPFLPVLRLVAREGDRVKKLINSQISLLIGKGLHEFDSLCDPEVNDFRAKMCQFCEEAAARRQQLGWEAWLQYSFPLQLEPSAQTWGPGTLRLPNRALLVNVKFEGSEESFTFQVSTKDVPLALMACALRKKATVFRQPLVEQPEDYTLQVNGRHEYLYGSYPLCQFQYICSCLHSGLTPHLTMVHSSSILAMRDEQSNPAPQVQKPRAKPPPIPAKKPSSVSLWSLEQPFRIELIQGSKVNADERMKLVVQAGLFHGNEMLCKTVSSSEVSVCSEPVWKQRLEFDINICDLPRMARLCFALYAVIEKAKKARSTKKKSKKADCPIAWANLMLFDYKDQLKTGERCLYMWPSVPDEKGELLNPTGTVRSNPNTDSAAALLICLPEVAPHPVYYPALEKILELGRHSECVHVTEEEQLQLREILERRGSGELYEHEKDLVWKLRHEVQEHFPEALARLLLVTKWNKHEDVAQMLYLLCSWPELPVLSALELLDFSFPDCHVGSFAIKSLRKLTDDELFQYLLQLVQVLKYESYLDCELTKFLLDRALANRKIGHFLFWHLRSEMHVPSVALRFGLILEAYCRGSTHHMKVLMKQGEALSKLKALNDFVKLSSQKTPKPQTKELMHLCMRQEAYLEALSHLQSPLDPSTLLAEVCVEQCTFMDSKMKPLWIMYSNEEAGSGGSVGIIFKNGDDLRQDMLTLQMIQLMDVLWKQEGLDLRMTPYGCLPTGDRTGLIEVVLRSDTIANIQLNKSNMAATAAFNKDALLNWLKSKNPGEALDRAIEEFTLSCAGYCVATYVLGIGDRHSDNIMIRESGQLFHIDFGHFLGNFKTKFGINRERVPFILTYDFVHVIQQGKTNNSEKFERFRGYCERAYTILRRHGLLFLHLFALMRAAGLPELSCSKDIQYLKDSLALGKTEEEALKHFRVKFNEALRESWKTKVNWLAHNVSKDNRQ
Description: Inhibition of human recombinant PI3Kdelta assessed as depletion of ATP substrate by Ultra Glo luciferase assay. In outline:
as §1

A short description of data set [11]: Intrinsic clearance in human hepatocytes measured per 10^6 cells. The data set is classed as ADME, cell-based, Hepatocyte. The note with it: read-out: CLH. In outline:
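Intrinsic clearance was measured in human hepatocytes and is expressed in µL/min/10^6 cells.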

In data set [12] the test system is Mus musculus. Put plainly: Inhibition of Akt phosphorylation in SCID mouse xenografted with PTEN-null human PC3 cells at 100 mg/kg, po measured after 1 hr. In kind it is functional. The note with it: PC-3, 1 h. In outline:
as §3

Data set [13] can be described thus: Total plasma concentration in SCID mouse xenografted with PTEN-null human PC3 cells at 100 mg/kg, po measured after 1 hr. In kind it is ADME, organism-based, PC-3. On the set-up: dose 100 mg/kg, route oral. The procedure, abridged:
(§5)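 Total plasma concentration was measured in SCID mice carrying PC3 xenografts after a single oral dose given as a suspension (50, 100 or 200 mg/kg). Samples were taken at 0.5 to 8 h.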

The nature of data set [14]: Bioavailability in mouse plasma at 5 umol/kg, iv and 30 umol/kg, po. In kind it is ADME, organism-based. In outline:
as §4

Data set [15] has as its target T3, Phosphatidylinositol 4,5-bisphosphate 3-kinase catalytic subunit alpha isoform (Homo sapiens, UniProt P42336). Put plainly: Inhibition of human recombinant PI3Kalpha assessed as depletion of ATP substrate by Ultra Glo luciferase assay. The procedure, abridged: as §1
Data set [16] in a line: Ratio of total plasma concentration in PTEN-null human PC3 cells xenografted in SCID mouse at 100 mg/kg, po single dose at 8 hrs to IC50 for PI3Kbeta in human MAD-MB-468 cells. On the set-up: species or system PC-3.
The nature of data set [17]: Apparent permeability from apical (pH 6.5) to […] of human Caco2 cells. The data set is classed as ADME, cell-based. The note with it: Caco-2, pH 6.5. For orientation: Passage across Caco-2 layers is used to estimate intestinal permeability.
Data set [18] is described as follows: Fraction unbound in human plasma. The data set is classed as ADME, cell-free. The procedure, abridged:
as §2

Data set [19] concerns Mus musculus. Put plainly: Inhibition of Akt phosphorylation in SCID mouse xenografted with PTEN-null human PC3 cells at 100 mg/kg, po measured after 4 hrs. The note with it: PC-3, 4 h. In kind it is functional. In outline:
as §3

Data set [20] in a line: Total plasma concentration in SCID mouse xenografted with PTEN-null human PC3 cells at 100 mg/kg, po measured after 8 hrs. In kind it is ADME, organism-based, PC-3. More on the design: dose 100 mg/kg, route oral. In outline: as §5
For data set [21], the target named is T3, Phosphatidylinositol 4,5-bisphosphate 3-kinase catalytic subunit alpha isoform. Put plainly: Inhibition of PI3Kalpha in human BT474 cells assessed as inhibition of […] Akt phosphorylation after 2 hrs by fluorescence assay. The data set is classed as cell-based, BT-474. The procedure, abridged:
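BT474 cells were seeded in DMEM with 10% FCS and 1% glutamine and left to adhere overnight, then treated with compound in DMSO for 2 h at 37 °C and 5% CO2. Cells were lysed with a phosphatase/protease-inhibitor buffer. Lysate was captured on anti-total-Akt plates, probed with anti-phospho-Akt Thr308 and an HRP secondary, and read by fluorescence (ex 325/em 420 nm). Values are the geometric mean of ≥2 determinations.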

Data set [22] deals with T1, Phosphatidylinositol 4,5-bisphosphate 3-kinase catalytic subunit beta isoform. Put plainly: Inhibition of human recombinant PI3Kbeta assessed as depletion of ATP substrate by Ultra Glo luciferase assay. The procedure, abridged:
as §1

A short description of data set [23]: Total plasma concentration in SCID mouse xenografted with PTEN-null human PC3 cells at 100 mg/kg, po measured after 4 hrs. In kind it is ADME, organism-based, PC-3. More on the design: dose 100 mg/kg, route oral. The procedure, abridged:
as §5

The values below come from ChEMBL document CHEMBL3351561, “Discovery of 9-(1-anilinoethyl)-2-morpholino-4-oxo-pyrido[1,2-a]pyrimidine-7-carboxamides as PI3Kβ/δ inhibitors for the treatment of PTEN-deficient tumours” (Bioorg Med Chem Lett, 2014).

Values after ≈ are worked out from the molar mass of the structure shown.

T1 sequence (P42338 whole entry, canonical isoform): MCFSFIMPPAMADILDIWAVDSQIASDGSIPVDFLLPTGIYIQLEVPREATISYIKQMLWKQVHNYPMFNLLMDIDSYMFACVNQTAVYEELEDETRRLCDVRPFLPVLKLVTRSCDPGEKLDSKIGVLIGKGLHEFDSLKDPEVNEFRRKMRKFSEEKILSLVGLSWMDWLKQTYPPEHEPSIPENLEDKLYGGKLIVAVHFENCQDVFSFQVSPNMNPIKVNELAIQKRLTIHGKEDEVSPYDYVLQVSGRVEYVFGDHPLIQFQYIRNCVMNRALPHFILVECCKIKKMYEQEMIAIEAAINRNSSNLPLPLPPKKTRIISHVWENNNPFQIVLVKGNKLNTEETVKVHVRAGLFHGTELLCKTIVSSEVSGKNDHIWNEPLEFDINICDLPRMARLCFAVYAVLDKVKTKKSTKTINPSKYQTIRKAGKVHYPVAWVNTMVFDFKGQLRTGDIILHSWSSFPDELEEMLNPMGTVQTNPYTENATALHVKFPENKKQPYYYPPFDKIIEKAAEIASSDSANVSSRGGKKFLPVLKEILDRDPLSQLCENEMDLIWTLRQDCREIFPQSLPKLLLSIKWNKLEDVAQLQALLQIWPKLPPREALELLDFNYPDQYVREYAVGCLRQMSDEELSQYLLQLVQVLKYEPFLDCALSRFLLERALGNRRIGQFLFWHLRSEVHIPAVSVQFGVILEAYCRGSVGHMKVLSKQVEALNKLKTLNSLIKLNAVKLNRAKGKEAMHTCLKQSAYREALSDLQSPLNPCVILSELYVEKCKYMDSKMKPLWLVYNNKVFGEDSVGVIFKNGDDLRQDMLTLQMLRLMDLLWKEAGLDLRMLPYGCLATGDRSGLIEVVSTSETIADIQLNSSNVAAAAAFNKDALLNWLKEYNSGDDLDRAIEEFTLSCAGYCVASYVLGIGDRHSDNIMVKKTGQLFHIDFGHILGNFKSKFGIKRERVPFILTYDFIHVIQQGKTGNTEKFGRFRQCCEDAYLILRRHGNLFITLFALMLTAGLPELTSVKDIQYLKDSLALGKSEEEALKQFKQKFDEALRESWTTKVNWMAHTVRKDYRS
T3 sequence (P42336 whole entry, canonical isoform): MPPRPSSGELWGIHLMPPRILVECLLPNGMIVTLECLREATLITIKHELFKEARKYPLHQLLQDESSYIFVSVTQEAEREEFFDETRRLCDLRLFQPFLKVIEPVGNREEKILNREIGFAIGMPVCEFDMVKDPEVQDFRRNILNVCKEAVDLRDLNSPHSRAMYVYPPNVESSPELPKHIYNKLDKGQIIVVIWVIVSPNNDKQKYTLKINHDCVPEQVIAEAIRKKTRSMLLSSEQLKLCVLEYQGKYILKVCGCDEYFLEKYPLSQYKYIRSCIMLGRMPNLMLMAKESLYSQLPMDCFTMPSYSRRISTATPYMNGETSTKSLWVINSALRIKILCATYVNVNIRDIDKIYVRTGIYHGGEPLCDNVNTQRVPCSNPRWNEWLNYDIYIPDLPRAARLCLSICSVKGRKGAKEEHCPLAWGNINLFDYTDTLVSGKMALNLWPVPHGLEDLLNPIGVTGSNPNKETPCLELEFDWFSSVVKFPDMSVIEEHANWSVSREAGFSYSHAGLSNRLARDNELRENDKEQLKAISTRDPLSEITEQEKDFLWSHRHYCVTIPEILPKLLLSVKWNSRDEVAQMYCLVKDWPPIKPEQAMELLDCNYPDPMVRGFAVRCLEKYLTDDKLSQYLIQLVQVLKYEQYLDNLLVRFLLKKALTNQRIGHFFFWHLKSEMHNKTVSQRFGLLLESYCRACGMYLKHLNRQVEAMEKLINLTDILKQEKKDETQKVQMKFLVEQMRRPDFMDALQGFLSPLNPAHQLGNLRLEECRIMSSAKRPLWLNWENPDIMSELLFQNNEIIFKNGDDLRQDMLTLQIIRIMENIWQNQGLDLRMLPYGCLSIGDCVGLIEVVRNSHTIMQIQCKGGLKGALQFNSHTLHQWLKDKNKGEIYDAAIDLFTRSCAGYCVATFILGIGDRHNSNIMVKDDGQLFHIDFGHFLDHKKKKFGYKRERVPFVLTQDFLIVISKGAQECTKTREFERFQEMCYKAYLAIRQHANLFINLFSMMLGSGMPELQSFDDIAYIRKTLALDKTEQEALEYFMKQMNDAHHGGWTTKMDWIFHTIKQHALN
Chain of Phosphatidylinositol 4,5-bisphosphate 3-kinase catalytic subunit gamma isoform (P48736 whole entry, canonical isoform): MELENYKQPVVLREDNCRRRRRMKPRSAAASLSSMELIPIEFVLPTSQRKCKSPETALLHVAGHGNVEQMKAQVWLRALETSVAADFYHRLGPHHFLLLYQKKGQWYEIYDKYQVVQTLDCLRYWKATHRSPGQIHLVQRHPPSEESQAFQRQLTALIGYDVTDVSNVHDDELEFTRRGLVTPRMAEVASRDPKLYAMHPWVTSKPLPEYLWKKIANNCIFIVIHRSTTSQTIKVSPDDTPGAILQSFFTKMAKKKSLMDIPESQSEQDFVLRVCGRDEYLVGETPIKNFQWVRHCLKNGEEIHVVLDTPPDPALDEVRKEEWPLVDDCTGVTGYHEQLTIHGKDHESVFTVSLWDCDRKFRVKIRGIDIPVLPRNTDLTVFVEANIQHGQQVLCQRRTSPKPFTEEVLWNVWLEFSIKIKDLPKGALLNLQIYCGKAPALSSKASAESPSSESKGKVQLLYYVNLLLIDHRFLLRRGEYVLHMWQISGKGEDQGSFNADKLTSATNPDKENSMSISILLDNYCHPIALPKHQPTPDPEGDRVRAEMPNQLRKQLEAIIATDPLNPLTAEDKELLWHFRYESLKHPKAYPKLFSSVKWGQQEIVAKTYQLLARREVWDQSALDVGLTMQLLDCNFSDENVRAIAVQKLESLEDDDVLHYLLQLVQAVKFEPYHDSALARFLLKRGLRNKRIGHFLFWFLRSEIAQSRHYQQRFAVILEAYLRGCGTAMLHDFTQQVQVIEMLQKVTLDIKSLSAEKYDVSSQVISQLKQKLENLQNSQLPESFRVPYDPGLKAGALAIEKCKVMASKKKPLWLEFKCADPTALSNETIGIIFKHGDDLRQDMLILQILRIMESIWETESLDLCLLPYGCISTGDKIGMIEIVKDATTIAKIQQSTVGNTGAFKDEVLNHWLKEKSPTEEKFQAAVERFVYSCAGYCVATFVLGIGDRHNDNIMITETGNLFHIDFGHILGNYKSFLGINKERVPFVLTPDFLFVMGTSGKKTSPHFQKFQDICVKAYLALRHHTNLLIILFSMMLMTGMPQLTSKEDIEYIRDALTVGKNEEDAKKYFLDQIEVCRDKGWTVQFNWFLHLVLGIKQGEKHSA

The term IC50 denotes the midpoint of a concentration-inhibition curve. Broadly, the fraction unbound is the share of the substance not bound to proteins or other matrix. A high value points to much free substance. By inhibition in vivo is commonly meant the change of the read-out against control, counted positive when it falls. Higher therefore signals strong suppression. The term solubility denotes the concentration that dissolves in the medium under given conditions. For orientation: logD means lipophilicity at a set pH, counting ionised and neutral species. A low value points to a more hydrophilic compound. As a reminder, the bioavailability is dose-corrected exposure relative to a reference, in per cent. The low end stands for poor availability, the high end for good availability. One may read the Papp A→B as the apparent permeability from the apical to the basolateral side of a cell layer. For `C[C@@H](Nc1cc(F)cc(F)c1)c1cc(C(=O)N(C)C)cn2c(=O)cc(N3CCOCC3)nc12`, the IC50 in data set [1] amounted to 510 nM; in data set [2], 3 nM; in data set [10] it was 32 nM; in [15], 75 nM; in data set [21], 1200 nM; in [22], 5 nM. Moreover, the results for the fraction unbound in data set [3] and in data set [18] were 0.047 and 0.12, respectively. Also, the figures for the inhibition in vivo at 100 mg/kg in the data set on Mus musculus [4], with Mus musculus [12] and with Mus musculus [19] were 56%, 92% and 80%, respectively. Besides, in [5], the solubility was 15 µM (≈ 6.86 µg/mL). Moreover, the values for the Ratio in data set [6], in [9] and in data set [16] were 106, 204 and 41, respectively. Besides, the clearance in data set [7] came to 82 mL/min/kg. In [8], the pH-dependent lipophilicity (logD) was found to be 3. Moreover, the hepatocyte CLint in data set [11] was determined as 11 µL/min/1e6 cells. Moreover, in data set [13], the concentration at 1 h is 13 µM. Also, in data set [14], the bioavailability was found to be 31%. Further, the Papp A→B in [17] came out at 50 ×10⁻⁶ cm/s. Moreover, the concentration at 8 h in [20] was found to be 2.6 µM. This compound also had a concentration at 4 h in data set [23] of 6.8 µM.
